Experimental data taken from ChEMBL document CHEMBL2424622, “Development of amino-pyrimidine inhibitors of c-Jun N-terminal kinase (JNK): kinase profiling guided optimization of a 1,2,3-benzotriazole lead” (Bioorg Med Chem Lett, 2013).
pIC50: −log10 of the molar value.

Columns and labels:
[1] = target: T1, Cyclin-dependent kinase 11A (Homo sapiens) (UniProt Q9UQ88); assay: Competitive binding affinity to CDC2L2 (unknown origin) at 10 uM in presence of ATP relative to control
T1 sequence (whole entry): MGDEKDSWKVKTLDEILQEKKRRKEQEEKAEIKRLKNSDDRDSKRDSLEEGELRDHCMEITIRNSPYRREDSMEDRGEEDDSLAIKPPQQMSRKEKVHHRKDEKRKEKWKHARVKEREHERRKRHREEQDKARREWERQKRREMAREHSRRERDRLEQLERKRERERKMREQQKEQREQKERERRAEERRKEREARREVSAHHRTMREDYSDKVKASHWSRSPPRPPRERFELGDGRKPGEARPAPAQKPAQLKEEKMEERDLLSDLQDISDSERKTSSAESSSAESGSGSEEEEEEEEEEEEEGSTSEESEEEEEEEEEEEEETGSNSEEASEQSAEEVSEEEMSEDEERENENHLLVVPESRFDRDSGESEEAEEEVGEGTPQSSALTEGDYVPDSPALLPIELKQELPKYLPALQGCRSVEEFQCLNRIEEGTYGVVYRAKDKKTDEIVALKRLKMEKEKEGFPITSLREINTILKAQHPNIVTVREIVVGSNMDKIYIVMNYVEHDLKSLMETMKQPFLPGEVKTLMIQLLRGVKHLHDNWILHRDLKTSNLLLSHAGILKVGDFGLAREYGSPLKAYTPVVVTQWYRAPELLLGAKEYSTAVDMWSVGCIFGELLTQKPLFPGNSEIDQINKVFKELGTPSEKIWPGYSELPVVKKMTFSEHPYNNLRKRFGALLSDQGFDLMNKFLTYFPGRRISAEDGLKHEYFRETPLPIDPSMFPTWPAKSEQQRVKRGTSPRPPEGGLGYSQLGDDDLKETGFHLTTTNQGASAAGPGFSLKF
Outline: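 In vitro ATP-site competition binding format, run as one member of a diverse 128-kinase profiling panel. Each compound was tested at a single concentration across the whole panel.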

[2] = target: T2, Inhibitor of nuclear factor kappa-B kinase subunit epsilon (Homo sapiens) (UniProt Q14164); assay: Competitive binding affinity to IKKepsilon (unknown origin) at 10 uM in presence of ATP relative to control
T2 sequence (whole entry): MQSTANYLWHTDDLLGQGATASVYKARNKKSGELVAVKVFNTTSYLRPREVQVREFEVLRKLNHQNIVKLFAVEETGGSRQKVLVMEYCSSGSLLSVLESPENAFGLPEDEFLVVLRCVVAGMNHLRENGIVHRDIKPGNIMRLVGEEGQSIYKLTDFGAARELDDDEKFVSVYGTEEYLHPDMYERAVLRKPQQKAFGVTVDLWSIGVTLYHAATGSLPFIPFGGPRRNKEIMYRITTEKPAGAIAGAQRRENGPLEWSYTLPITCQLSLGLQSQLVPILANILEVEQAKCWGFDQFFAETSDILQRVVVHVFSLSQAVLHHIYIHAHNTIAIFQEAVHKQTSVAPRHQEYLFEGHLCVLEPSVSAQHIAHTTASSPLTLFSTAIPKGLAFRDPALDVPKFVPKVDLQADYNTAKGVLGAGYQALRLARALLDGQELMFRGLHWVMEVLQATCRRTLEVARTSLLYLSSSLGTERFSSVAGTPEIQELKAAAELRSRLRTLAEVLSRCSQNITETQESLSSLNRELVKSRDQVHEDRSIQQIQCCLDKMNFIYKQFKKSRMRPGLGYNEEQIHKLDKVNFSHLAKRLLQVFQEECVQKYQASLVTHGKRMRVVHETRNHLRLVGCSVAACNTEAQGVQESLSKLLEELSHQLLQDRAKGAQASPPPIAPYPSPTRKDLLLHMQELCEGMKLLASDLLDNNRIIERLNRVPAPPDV

[3] = target: Mitogen-activated protein kinase kinase kinase 12 (DLK) (Homo sapiens) (UniProt Q12852); assay: Competitive binding affinity to DLK (unknown origin) at 10 uM in presence of ATP relative to control
Sequence of Mitogen-activated protein kinase kinase kinase 12 (DLK) (Homo sapiens) (Q12852 whole entry, looked up): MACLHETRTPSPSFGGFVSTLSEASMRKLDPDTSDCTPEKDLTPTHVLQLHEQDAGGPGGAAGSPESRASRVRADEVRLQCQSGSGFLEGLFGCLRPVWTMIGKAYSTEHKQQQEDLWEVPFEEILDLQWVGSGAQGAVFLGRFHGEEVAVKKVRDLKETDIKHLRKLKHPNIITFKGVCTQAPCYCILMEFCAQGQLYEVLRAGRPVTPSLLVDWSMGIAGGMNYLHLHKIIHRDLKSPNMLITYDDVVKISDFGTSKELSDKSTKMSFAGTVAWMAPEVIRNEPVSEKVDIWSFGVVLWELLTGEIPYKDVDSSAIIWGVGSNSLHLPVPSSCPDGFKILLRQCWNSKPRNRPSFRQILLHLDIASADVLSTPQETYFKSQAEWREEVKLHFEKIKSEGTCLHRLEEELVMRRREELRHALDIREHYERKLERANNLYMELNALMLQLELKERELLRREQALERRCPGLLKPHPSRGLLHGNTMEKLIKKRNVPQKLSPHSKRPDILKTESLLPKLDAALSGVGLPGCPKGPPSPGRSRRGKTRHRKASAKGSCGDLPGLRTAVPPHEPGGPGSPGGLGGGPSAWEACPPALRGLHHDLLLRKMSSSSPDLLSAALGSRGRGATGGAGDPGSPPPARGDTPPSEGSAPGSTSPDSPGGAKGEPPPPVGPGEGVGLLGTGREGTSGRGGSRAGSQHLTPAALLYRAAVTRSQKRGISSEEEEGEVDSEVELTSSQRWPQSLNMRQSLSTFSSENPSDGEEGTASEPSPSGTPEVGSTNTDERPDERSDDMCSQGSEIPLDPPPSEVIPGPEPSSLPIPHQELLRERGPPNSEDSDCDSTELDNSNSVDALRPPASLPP

[4] = target: Cyclin-dependent kinase 18 (Homo sapiens) (UniProt Q07002); assay: Competitive binding affinity to PCTK3 (unknown origin) at 10 uM in presence of ATP relative to control
Sequence of Cyclin-dependent kinase 18 (Homo sapiens) (Q07002 whole entry): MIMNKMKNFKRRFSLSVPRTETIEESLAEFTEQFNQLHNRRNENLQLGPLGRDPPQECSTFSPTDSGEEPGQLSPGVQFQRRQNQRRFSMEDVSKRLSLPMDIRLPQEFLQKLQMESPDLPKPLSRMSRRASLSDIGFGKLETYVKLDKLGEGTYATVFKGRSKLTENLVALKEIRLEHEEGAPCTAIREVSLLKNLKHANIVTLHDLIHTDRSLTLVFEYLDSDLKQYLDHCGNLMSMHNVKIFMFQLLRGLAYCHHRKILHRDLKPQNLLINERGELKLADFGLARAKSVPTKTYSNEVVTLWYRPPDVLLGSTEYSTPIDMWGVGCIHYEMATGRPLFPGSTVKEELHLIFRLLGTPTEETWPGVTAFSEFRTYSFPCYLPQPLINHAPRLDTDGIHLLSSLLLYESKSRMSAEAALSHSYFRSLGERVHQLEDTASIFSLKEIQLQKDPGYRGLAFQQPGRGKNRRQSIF

[5] = target: Serine/threonine-protein kinase SIK2 (Homo sapiens) (UniProt Q9H0K1); assay: Competitive binding affinity to SNF1LK2 (unknown origin) at 10 uM in presence of ATP relative to control
Sequence of Serine/threonine-protein kinase SIK2 (Homo sapiens) (Q9H0K1 whole entry, looked up): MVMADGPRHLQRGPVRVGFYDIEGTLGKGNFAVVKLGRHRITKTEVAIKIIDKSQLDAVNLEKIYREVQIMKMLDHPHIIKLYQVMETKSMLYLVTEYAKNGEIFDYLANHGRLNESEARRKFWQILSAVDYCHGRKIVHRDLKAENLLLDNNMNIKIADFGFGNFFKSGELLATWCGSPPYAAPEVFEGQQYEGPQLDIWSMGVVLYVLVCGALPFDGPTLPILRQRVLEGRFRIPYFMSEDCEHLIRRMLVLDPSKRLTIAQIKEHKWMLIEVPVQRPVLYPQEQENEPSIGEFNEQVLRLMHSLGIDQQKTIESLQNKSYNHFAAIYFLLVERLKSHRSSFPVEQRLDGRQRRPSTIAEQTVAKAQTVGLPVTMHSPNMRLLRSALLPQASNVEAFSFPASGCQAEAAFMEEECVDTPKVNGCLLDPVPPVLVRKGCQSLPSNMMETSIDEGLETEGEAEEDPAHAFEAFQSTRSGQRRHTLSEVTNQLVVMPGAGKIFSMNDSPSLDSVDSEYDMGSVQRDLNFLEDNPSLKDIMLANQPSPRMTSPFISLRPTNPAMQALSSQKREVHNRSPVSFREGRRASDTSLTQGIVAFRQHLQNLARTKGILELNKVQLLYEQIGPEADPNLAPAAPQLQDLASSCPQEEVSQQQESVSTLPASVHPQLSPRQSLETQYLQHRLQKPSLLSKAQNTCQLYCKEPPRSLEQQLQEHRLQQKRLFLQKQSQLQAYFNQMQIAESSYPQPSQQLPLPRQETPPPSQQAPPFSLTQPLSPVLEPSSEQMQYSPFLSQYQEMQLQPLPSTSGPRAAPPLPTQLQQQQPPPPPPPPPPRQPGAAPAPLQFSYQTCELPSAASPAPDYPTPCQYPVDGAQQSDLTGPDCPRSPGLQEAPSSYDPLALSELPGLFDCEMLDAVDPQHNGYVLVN

[6] = target: T3, Serine/threonine-protein kinase tousled-like 1 (Homo sapiens) (UniProt Q9UKI8); assay: Competitive binding affinity to TLK1 (unknown origin) at 10 uM in presence of ATP relative to control
T3 sequence (whole entry): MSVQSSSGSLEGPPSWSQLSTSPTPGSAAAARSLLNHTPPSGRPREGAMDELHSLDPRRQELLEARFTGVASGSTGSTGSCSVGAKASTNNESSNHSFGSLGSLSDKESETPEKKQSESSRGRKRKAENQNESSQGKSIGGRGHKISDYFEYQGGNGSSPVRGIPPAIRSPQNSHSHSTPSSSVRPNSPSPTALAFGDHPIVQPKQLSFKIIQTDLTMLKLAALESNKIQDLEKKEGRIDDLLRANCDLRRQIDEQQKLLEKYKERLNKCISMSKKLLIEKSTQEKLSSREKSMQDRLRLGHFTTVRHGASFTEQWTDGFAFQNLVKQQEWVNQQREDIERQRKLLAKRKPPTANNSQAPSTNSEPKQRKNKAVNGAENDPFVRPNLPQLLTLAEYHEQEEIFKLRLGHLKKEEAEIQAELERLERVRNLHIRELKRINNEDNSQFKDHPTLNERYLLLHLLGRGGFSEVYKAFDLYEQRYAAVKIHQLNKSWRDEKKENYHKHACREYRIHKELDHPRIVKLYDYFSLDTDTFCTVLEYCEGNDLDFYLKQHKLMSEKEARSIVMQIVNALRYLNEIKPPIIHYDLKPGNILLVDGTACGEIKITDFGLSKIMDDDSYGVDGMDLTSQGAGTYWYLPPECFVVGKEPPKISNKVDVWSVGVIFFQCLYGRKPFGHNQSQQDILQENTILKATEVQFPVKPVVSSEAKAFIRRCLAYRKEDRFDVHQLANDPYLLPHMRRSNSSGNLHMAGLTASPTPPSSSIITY

HCT-116 = assay: Cytotoxicity against human HCT116 cells assessed as cell viability by WST-1 reduction assay; assay type: cell-based
Outline: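 Cytotoxicity was measured in an HCT-116 cell proliferation assay as reduction of WST-1 reagent. Values are the mean of at least three experiments.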

[7] = target: Cyclin-dependent kinase 2/cyclin E1 (Homo sapiens, UniProt P24941); assay: Inhibition of human recombinant CDK2/GST-tagged cyclin E expressed in baculovirus infected insect cells assessed as inhibition of 6XHis-tagged retinoblastoma protein (386 to 928) phosphorylation after 30 mins by scintillation counting analysis in presence of [gamma-33P]-ATP
Outline: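 CDK2 activity was measured as phosphorylation of a 6-histidine-tagged truncated retinoblastoma protein (amino acids 386–928) using [γ-33P]ATP.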

Row | SMILES | inhibition [1] [%] | inhibition [2] [%] | inhibition [3] [%] | inhibition [4] [%] | inhibition [5] [%] | inhibition [6] [%] | pIC50 (HCT-116) | pIC50 [7]
1 | CS(=O)(=O)CCCOc1cccc2c1ccn2-c1ccnc(N[C@H]2CC[C@H](C(=O)N3CCC(O)CC3)CC2)n1 | > 85 |  |  |  |  |  |  | 
2 | O[C@H]1CC[C@H](Nc2nccc(-n3ccc4ccccc43)n2)CC1 | 95 | < 50 | < 50 | < 50 | < 50 | < 50 |  | 
3 | N[C@H]1CC[C@H](Nc2nccc(-n3nnc4ccccc43)n2)CC1 |  |  |  |  |  |  | 6.11 | 6.44
4 | O[C@H]1CC[C@H](Nc2nccc(-n3nnc4ccccc43)n2)CC1 | 100 | < 50 | < 50 | < 50 | 73 | < 50 | 5.92 | 6.37
5 | O[C@H]1CC[C@H](Nc2nccc(-n3ncc4ccccc43)n2)CC1 | 97 | < 50 | < 50 | < 50 | < 50 | < 50 |  | 
6 | O=C([C@H]1CC[C@H](Nc2nccc(-n3nnc4ccccc43)n2)CC1)N1CCOCC1 |  |  |  |  |  |  | 4.70 | 5.70
7 | O[C@H]1CC[C@H](Nc2nccc(-c3n[nH]c4ccccc34)n2)CC1 |  |  |  |  |  | 90 |  | 
